Assay [1] addresses Tyrosine-protein kinase Lyn (Homo sapiens) (UniProt P07948). In words: Inhibition of LYN at 10 uM by HotSpot assay.
In assay [2] the target is Vascular endothelial growth factor receptor 2 (Homo sapiens) (UniProt P35968). The assay can be described thus: Inhibition of KDR at 10 uM by HotSpot assay.
For assay [3], the target named is Calcium/calmodulin-dependent protein kinase type II subunit beta (Homo sapiens) (UniProt Q13554). The assay can be described thus: Inhibition of CAMK2B at 10 uM by HotSpot assay.
Assay [4] has as its target Tyrosine-protein kinase Lck (Homo sapiens) (UniProt P06239). The assay can be described thus: Inhibition of LCK at 10 uM by HotSpot assay.
The target in assay [5] is Serine/threonine-protein kinase PAK 2 (Homo sapiens) (UniProt Q13177). In words: Inhibition of PAK2 at 10 uM by HotSpot assay.
In assay [6] the target is Insulin-like growth factor 1 receptor (Homo sapiens) (UniProt P08069). The assay can be described thus: Inhibition of IGF1R at 10 uM by HotSpot assay.
In assay [7] the target is Ephrin type-A receptor 1 (Homo sapiens) (UniProt P21709). The assay can be described thus: Inhibition of EPHA1 at 10 uM by HotSpot assay.
Assay [8] addresses Tyrosine-protein kinase SYK (Homo sapiens) (UniProt P43405). The assay can be described thus: Inhibition of SYK at 10 uM by HotSpot assay.
The target of assay [9] is Mitogen-activated protein kinase 8 (Homo sapiens) (UniProt P45983). The assay can be described thus: Inhibition of JNK1 at 10 uM by HotSpot assay.
Chain of Mitogen-activated protein kinase 8 (Homo sapiens) (P45983 whole entry): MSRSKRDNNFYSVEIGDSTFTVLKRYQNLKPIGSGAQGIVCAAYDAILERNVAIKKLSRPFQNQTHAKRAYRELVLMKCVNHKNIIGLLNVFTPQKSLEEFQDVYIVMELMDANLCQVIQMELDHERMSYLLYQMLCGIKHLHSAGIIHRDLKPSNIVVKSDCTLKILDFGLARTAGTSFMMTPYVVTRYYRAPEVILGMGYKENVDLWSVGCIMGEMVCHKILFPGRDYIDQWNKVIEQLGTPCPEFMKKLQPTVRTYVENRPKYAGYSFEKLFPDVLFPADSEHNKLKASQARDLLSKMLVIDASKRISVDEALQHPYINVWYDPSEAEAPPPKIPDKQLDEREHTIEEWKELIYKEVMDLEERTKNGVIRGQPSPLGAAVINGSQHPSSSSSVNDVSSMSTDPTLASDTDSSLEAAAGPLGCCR
Assay [10] concerns the target Epidermal growth factor receptor (Homo sapiens) (UniProt P00533). The assay can be described thus: Inhibition of EGFR at 10 uM by HotSpot assay.
Assay [11] addresses Hepatocyte growth factor receptor (Homo sapiens) (UniProt P08581). In words: Inhibition of c-MET at 10 uM by HotSpot assay.
The target of assay [12] is Macrophage-stimulating protein receptor (Homo sapiens) (UniProt Q04912). The assay can be described thus: Inhibition of RON at 10 uM by HotSpot assay.
Chain of Macrophage-stimulating protein receptor (Homo sapiens) (Q04912 25-304 limits assumed): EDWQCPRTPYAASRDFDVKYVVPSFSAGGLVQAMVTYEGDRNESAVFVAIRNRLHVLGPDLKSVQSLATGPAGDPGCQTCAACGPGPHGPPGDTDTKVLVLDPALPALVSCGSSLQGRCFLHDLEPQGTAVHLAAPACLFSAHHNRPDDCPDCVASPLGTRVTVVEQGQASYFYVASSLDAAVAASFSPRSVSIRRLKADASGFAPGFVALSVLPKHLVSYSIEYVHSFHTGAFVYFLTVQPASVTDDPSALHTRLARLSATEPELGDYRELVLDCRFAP
Chain of Macrophage-stimulating protein receptor (Homo sapiens) (Q04912 310-1400 limits assumed): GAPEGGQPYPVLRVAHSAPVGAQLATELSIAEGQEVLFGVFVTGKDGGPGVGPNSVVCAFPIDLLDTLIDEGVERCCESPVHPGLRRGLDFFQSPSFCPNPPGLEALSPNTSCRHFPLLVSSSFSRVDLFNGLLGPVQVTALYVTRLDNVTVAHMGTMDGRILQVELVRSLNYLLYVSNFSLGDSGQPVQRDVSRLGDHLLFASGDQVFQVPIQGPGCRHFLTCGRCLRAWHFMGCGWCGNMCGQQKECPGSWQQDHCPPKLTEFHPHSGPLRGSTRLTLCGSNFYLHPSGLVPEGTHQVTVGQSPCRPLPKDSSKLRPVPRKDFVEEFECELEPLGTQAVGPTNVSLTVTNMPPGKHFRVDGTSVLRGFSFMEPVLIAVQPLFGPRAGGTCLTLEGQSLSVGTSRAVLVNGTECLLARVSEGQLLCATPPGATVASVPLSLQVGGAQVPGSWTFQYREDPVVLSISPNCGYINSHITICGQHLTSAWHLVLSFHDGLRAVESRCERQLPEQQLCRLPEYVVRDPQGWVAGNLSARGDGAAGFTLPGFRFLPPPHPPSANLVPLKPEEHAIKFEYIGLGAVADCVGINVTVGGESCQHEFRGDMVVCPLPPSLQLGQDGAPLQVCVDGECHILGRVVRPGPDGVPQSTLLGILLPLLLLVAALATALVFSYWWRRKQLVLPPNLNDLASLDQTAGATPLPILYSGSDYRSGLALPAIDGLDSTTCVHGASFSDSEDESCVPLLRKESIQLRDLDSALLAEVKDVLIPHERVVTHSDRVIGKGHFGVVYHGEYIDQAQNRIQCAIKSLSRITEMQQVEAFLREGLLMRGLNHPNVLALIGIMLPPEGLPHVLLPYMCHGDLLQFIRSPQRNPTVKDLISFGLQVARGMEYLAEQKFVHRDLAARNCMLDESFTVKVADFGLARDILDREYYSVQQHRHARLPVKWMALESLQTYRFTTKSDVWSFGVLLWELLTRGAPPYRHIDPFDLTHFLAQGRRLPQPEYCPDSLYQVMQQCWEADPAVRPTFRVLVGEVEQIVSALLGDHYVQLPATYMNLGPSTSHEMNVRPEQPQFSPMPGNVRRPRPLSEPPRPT
Assay [13] has as its target Protein-tyrosine kinase 2-beta (Homo sapiens) (UniProt Q14289). In words: Inhibition of PTK2B at 10 uM by HotSpot assay.
Assay [14] addresses Serine/threonine-protein kinase B-raf (Homo sapiens) (UniProt P15056). In words: Inhibition of B-Raf at 10 uM by HotSpot assay.
In a further assay the test system is HCC 2998. In words: Growth inhibition of human HCC2998 cells after 48 hrs by sulforhodamine B assay. The class given is functional. As to conditions: HCC 2998, 48 h. The procedure, abridged: (§1)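 Cells grown in RPMI 1640 with 5% FBS and 2 mM L-glutamine, seeded at 5,000–40,000 cells/well according to doubling time. After 24 h, time-zero plates are TCA-fixed. Five concentrations (10-fold or ½log dilutions, DMSO stocks) are applied for 48 h at 37 °C, 5% CO₂. Cells are TCA-fixed, SRB-stained and read at 515 nm. IC₅₀ is taken from [(Ti−Tz)/(C−Tz)]×100 = 50.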

Assay [15] has as its system HOP-92. In words: Cytotoxicity against human HOP92 cells assessed as cell growth at 0.01 uM after 48 hrs by sulforhodamine B assay. Conditions: HOP-92, 48 h, read-out: Activity. The assay is classed as functional.
Assay [16] concerns NCI-H226. The assay can be described thus: Cytotoxicity against human NCI-H226 cells assessed as cell growth at 0.001 uM after 48 hrs by sulforhodamine B assay. The assay is classed as functional. As to conditions: NCI-H226, 48 h, read-out: Activity.
The test system of assay [17] is SK-MEL-28. In words: Cytotoxicity against human SK-MEL-28 cells assessed as cell growth at 100 nM after 48 hrs by sulforhodamine B assay. The assay is classed as functional. As to conditions: SK-MEL-28, 48 h, read-out: Activity.
Assay [18] relates to NCI-H226. In words: Cytotoxicity against human NCI-H226 cells assessed as cell growth at 10 uM after 48 hrs by sulforhodamine B assay. The assay is classed as functional. Conditions: NCI-H226, 48 h, read-out: Activity.
Assay [19] has as its system RXF 393. The assay can be described thus: Cytotoxicity against human RXF393 cells assessed as cell growth at 10 uM after 48 hrs by sulforhodamine B assay. The assay is classed as functional. Conditions: RXF 393, 48 h, read-out: Activity.
Assay [20] in a line: Cytotoxicity against human RPMI8266 cells assessed as cell growth at 100 nM after 48 hrs by sulforhodamine B assay. The class given is functional. Conditions: read-out: Activity.
The test system of assay [21] is SR. The assay can be described thus: Cytotoxicity against human SR cells assessed as cell growth at 0.001 uM after 48 hrs by sulforhodamine B assay. Conditions: read-out: Activity. The class given is functional.
Assay [22] has as its system HOP-92. The assay can be described thus: Cytotoxicity against human HOP92 cells assessed as cell growth at 10 uM after 48 hrs by sulforhodamine B assay. The class given is functional. Conditions: HOP-92, 48 h, read-out: Activity.
The subject of assay [23] is HOP-92. The assay can be described thus: Cytotoxicity against human HOP92 cells assessed as cell growth at 1 uM after 48 hrs by sulforhodamine B assay. Conditions: HOP-92, 48 h, read-out: Activity. The class given is functional.
For assay [24], the system named is SR. In words: Cytotoxicity against human SR cells assessed as cell growth at 1 uM after 48 hrs by sulforhodamine B assay. Conditions: read-out: Activity. The class given is functional.
The test system of assay [25] is SK-MEL-28. The assay can be described thus: Growth inhibition of human SK-MEL-28 cells after 48 hrs by sulforhodamine B assay. As to conditions: SK-MEL-28, 48 h. The class given is functional. A digest of the protocol: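 Adherent SK-MEL-28 cells, plated in RPMI 1640 with 5% FBS and 2 mM L-glutamine, get five 10-fold or ½log drug dilutions for 48 h at 37 °C. Cells are fixed with cold TCA (final 10%) for 60 min at 4 °C, stained with 0.4% SRB, solubilized in 10 mM Tris and read at 515 nm. IC50 is solved from [(Ti−Tz)/(C−Tz)]×100 = 50.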

Assay [26] concerns MCF7. The assay can be described thus: Growth inhibition of human MCF7 cells after 48 hrs by sulforhodamine B assay. The assay is classed as functional. As to conditions: MCF7, 48 h. A digest of the protocol: as §1
In assay [27] the test system is RXF 393. The assay can be described thus: Cytotoxicity against human RXF393 cells assessed as cell growth at 1 uM after 48 hrs by sulforhodamine B assay. The class given is functional. Conditions: RXF 393, 48 h, read-out: Activity.
Assay [28] deals with SK-MEL-28. In words: Cytotoxicity against human SK-MEL-28 cells assessed as cell growth at 0.01 uM after 48 hrs by sulforhodamine B assay. The assay is classed as functional. As to conditions: SK-MEL-28, 48 h, read-out: Activity.
Assay [29] has as its system CCRF-CEM. In words: Cytotoxicity against human CCRF-CEM cells assessed as cell growth at 10 uM after 48 hrs by sulforhodamine B assay. The assay is classed as functional. As to conditions: read-out: Activity.
A short description of assay [30]: Growth inhibition of human RPMI8266 cells after 48 hrs by sulforhodamine B assay. The assay is classed as functional. The procedure, abridged: as §1
Assay [31] relates to MCF7. In words: Cytotoxicity against human MCF7 cells assessed as cell growth at 1 uM after 48 hrs by sulforhodamine B assay. The class given is functional. Conditions: MCF7, 48 h, read-out: Activity.
Assay [32] concerns SK-MEL-28. In words: Cytotoxicity against human SK-MEL-28 cells assessed as cell growth at 1 uM after 48 hrs by sulforhodamine B assay. The class given is functional. Conditions: SK-MEL-28, 48 h, read-out: Activity.
Assay [33] is described as follows: Cytotoxicity against human RPMI8266 cells assessed as cell growth at 1 uM after 48 hrs by sulforhodamine B assay. The class given is functional. Conditions: read-out: Activity.
In a further assay the test system is PC-3. The assay can be described thus: Cytotoxicity against human PC3 cells assessed as cell growth at 1 uM after 48 hrs by sulforhodamine B assay. The class given is functional. Conditions: PC-3, 48 h, read-out: Activity.
Assay [34] deals with CCRF-CEM. The assay can be described thus: Cytotoxicity against human CCRF-CEM cells assessed as cell growth at 0.01 uM after 48 hrs by sulforhodamine B assay. The class given is functional. Conditions: read-out: Activity.
In assay [35] the test system is SR. In words: Cytotoxicity against human SR cells assessed as cell growth at 100 nM after 48 hrs by sulforhodamine B assay. The class given is functional. As to conditions: read-out: Activity.
Assay [36] relates to MCF7. The assay can be described thus: Cytotoxicity against human MCF7 cells assessed as cell growth at 100 nM after 48 hrs by sulforhodamine B assay. As to conditions: MCF7, 48 h, read-out: Activity. The assay is classed as functional.
The mark [37] stands for this setting: read-out: LC50 (the source's name).

Chain of Vascular endothelial growth factor receptor 2 (Homo sapiens) (P35968 whole entry): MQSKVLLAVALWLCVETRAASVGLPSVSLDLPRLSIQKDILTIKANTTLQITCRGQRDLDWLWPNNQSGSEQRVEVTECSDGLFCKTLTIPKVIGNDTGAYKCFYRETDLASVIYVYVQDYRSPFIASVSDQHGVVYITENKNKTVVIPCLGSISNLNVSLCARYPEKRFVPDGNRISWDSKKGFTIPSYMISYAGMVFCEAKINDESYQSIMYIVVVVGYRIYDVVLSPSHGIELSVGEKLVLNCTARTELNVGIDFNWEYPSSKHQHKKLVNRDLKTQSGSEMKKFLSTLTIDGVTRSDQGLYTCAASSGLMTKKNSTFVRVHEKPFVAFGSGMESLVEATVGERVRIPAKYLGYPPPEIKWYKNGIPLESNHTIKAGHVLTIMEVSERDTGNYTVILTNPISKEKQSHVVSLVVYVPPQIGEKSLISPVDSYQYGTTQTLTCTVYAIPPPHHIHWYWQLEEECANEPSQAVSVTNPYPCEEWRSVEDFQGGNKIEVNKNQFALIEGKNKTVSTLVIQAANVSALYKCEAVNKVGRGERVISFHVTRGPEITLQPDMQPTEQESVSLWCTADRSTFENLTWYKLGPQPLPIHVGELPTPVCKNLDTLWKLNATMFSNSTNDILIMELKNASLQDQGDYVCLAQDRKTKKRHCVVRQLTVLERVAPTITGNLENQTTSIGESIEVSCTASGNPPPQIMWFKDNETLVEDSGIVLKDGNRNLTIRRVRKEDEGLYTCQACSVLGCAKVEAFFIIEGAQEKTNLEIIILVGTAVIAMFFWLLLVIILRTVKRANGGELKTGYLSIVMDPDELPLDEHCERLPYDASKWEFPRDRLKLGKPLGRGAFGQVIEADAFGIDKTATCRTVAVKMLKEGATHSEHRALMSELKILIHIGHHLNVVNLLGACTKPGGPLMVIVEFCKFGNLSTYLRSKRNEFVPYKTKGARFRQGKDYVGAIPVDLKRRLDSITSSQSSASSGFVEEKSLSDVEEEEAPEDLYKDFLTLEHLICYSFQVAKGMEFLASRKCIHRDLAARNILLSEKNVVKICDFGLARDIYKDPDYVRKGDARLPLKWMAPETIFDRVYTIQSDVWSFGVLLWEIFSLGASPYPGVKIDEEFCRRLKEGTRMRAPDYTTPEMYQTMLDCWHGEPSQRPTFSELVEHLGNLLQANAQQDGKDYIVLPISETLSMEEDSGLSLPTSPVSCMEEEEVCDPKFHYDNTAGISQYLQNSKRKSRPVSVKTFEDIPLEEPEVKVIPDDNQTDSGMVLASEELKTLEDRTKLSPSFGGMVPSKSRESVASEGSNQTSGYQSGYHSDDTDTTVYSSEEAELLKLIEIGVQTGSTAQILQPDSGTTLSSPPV
Chain of Hepatocyte growth factor receptor (Homo sapiens) (P08581 whole entry): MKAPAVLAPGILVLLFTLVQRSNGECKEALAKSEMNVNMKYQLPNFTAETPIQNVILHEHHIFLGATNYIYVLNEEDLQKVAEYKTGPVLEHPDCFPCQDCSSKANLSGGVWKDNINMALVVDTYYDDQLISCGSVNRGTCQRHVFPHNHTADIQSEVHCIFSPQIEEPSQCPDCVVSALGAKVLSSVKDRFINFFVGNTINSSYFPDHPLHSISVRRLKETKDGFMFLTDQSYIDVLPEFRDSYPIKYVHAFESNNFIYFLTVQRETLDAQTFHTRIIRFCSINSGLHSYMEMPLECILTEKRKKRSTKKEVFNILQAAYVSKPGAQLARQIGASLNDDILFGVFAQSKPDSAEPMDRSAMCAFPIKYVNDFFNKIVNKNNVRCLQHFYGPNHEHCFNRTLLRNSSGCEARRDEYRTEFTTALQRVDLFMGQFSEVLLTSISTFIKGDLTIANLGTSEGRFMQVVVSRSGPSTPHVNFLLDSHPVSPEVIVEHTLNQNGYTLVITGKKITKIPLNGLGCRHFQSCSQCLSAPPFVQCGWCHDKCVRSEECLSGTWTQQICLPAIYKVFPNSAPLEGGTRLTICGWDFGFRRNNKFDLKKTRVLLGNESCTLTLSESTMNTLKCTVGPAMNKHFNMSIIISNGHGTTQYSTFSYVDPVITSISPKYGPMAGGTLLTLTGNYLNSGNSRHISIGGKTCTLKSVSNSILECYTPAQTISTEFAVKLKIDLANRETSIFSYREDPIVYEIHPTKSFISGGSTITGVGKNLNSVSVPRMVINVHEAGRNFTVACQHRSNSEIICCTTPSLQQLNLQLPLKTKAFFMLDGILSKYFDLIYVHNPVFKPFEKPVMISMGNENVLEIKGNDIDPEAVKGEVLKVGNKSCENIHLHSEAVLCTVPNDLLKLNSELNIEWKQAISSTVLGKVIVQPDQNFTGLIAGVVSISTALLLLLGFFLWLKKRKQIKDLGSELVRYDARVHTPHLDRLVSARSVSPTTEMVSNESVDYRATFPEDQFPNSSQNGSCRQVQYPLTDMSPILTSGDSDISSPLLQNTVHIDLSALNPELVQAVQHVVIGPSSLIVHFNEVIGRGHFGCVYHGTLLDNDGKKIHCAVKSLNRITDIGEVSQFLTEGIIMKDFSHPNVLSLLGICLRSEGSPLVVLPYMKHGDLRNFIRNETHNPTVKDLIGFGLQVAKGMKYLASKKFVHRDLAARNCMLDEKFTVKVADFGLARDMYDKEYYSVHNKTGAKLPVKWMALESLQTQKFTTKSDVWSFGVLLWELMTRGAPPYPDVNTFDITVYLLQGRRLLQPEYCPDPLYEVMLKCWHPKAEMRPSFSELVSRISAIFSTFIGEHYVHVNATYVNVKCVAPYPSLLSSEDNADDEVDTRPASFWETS
Chain of Tyrosine-protein kinase Lck (Homo sapiens) (P06239 2-509 limits assumed): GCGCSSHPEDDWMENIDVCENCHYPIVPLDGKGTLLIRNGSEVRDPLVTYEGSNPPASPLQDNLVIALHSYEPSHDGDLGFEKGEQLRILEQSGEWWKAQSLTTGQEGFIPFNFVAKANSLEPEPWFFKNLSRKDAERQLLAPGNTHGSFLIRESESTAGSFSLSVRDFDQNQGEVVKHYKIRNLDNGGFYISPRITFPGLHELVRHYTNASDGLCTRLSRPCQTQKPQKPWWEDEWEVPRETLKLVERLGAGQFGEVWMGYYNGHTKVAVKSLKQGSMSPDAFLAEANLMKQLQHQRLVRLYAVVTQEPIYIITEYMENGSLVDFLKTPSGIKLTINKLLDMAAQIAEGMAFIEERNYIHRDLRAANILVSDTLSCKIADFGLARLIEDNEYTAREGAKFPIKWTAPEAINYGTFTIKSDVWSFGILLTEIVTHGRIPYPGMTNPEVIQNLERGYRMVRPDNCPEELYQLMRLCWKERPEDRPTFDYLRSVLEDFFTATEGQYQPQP

With `CC(=O)Nc1cccc(-c2ccc(-c3ccnc(NC(=O)Nc4cc(C(F)(F)F)cc(C(F)(F)F)c4)n3)cn2)c1.Cl`, the inhibition is < 50% in [1]; 50% in assay [2]; < 50% in assay [3]; 70% in assay [4]; < 50% in assay [5]; < 50% in assay [6]. The inhibition in assay [7], in assay [8], in assay [9], in [10], in assay [11] and in assay [12] was < 50% throughout. In addition, the inhibition in [13] and in assay [14] was < 50% in each case.

Consider `CC(=O)c1ccccc1-c1ccc(-c2ccnc(NC(=O)Nc3cc(N4CCOCC4)cc(C(F)(F)F)c3)n2)cn1`, for which the GI50 (with HCC 2998; in the assay on MCF7 [26]; in [30]) was > 100 µM each time. For the same compound, the TGI (with HCC 2998; in the assay with SK-MEL-28 [25]; in the assay on MCF7 [26]; in assay [30]) was > 100 µM in each case. Moreover, the CC50 (in the assay with HCC 2998 (setting [37]); with SK-MEL-28 [25] (setting [37]); in the assay with MCF7 [26] (setting [37]); in assay [30] (setting [37])) was > 100 µM in each case. Besides, the growth at 0.01 µM worked out at 102% in the assay on HOP-92 [15], 107% with SK-MEL-28 [28] and 102% with CCRF-CEM [34]. Besides, the growth at 0.001 µM in the assay with NCI-H226 [16] is 105%; in the assay with SR [21], 94%. Further, the growth at 0.1 µM in the assay on SK-MEL-28 [17] is 92%; in [20], 79%; in the assay on SR [35] it was 74%; in the assay with MCF7 [36], 100%. The growth at 10 µM with NCI-H226 [18] is 71%; with RXF 393 [19], -16%; with HOP-92 [22] it was 20%; with CCRF-CEM [29], 97%. For the same compound, the growth at 1 µM is -2% with HOP-92 [23]; 78% in the assay on SR [24]; -52% in the assay with RXF 393 [27]; 90% in the assay on MCF7 [31]; 4% with SK-MEL-28 [32]; 78% in [33]. In the assay on PC-3, the growth at 1 µM amounted to 78%.

The values are drawn from ChEMBL document CHEMBL1165943, “Design and synthesis of new anticancer pyrimidines with multiple-kinase inhibitory effect” (Bioorg Med Chem, 2010).
